Screening results from PubChem BioAssay.
Biofilm kill mix – mixture kills Candida albicans biofilm cells. 120,000 compounds, 0.02% hits. inhibition, % at 7.6 µM. C. albicans biofilm persisters + clotrimazole, fluorescence viability; primary screen in compound mixtures of four per well. AID 1242;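 active means inhibition above 30.3% in the primary screen of four-compound pools, then above 30% when the compound was retested; inconclusive means passed the primary limit but could not be retested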;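 further: compounds exposed to preformed 24 h biofilms for 48 h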
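Test system: C. albicans biofilms. Buffer or medium: RPMI/MOPS medium, pH 7.0. Timing: 48 h compound exposure at 37 °C. Technique: Alamar Blue fluorescence. Evaluation: percent inhibition of biofilm viability.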
Mcl1-Bid inh – Mcl-1/Bid interaction inhibition. Q07820. TR-FRET Mcl-1/Bid-Dy647 peptide binding, 1536-well. inhibition, % at 21.7 µM. 220,000 compounds, 0.97% hits;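 active means compounds that cut the binding signal by more than half at the single screening dose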;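 further: His-tagged Mcl-1 with europium anti-His antibody binding Bid BH3 peptide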
Target sequence (Q07820 whole entry, looked up): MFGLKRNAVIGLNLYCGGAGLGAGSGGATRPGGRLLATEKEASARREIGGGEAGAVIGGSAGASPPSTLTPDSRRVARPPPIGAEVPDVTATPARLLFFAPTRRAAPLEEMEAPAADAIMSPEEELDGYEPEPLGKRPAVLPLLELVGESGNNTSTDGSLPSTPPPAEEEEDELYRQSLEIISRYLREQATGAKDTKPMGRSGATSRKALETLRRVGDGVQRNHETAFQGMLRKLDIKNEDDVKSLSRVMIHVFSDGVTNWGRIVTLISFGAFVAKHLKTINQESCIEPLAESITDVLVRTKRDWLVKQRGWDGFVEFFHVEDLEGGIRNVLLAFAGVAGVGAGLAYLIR
Arbovirus inh – blocks arbovirus infection; arbovirus infection cell-based antiviral screen; inhibition, % at 10 µM; 200,000 compounds, 0.37% hits; AID 1251; in the data active means inhibition above about 30%
Calpain2 inh – inhibitors of pig calpain II; purified calpain II, fluorogenic peptide substrate, 30 min; inhibition, % at 16 µM; 220,000 compounds, 0.37% hits;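 active means inhibition above about 50%, limit read from the data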
Mcl1 Noxa PPI – Mcl-1/Noxa interaction inhibition; Q07820; TR-FRET Mcl-1/Noxa peptide binding, 2 h; inhibition, % at 21.7 µM; 220,000 compounds, 1.5% hits;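 active means compounds that cut the protein-peptide binding signal by more than 50% relative to plate controls in a single-dose test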;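 further: His-tagged Mcl-1 with rhodamine Noxa BH3 peptide and terbium anti-His antibody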
Bim-Mcl-1 – disrupts Bim peptide binding to human Mcl-1; Bead-based flow cytometry, Bim peptide-Mcl-1 binding; inhibition, % at 10 µM; 190,000 compounds, 0.1% hits; in the data active means inhibition above about 40%
Of the large screens only hits and unclear results are named; the others gave an inactive call; ! = not confirmed by another sample. Shown are actives, neighbours in structure and some others; about 2.8% of the full set was active somewhere.

COc1ccccc1/C=C(/C(=O)OCC(=O)Nc1ccccc1C)c1ccccc1	none
COC(=O)CSc1nc(C2CC2)cc(C(F)(F)F)c1C#N	none (no result: Biofilm kill mix)
COc1ccc(C(=O)N[C@H](C(=O)OCC(=O)NC(=O)c2cccn2C)C(C)C)cc1	none
O=C(N/N=C/c1ccsc1)c1ccc2ccccc2n1	none
C=CCn1c(SCC(=O)Nc2cc(C)on2)nnc1C1COc2ccccc2O1 (stereo not drawn)	none
O=C(COC(=O)CCCc1c[nH]c2ccccc12)Nc1ccc2c(c1)OCO2	Mcl1 Noxa PPI 56 (no result: Biofilm kill mix)
c1ccc2c(c1)CC1(CCCC1)N=C2N1CCOCC1	none (no result: Arbovirus inh, Bim-Mcl-1)
COc1cc(/C=C2\SC(c3ccc(C)cc3)=NC2=O)ccc1O	none (no result: Biofilm kill mix)
COc1ccc(/C=C2\SC(=O)N(CC(=O)NNC(=O)c3ccccc3O)C2=O)cc1OC	Mcl1-Bid inh 60, Mcl1 Noxa PPI 53
COc1ccc(N2CCC(CNC(=S)Nc3cccc(OC)c3)C2)cc1 (stereo not drawn)	Mcl1 Noxa PPI 75
Cc1[nH]n(-c2ncc(-c3ccc(Cl)cc3)s2)c(=O)c1C(c1ccc(Cl)cc1)C(C#N)C#N (stereo not drawn)	Mcl1-Bid inh 51, Mcl1 Noxa PPI 92
CCN(C(=O)c1cc2c(=O)[nH]c3ccc(C)cc3c2s1)c1ccc(OC)cc1	none (no result: Arbovirus inh, Bim-Mcl-1)
O=C(CN1CCN(c2ccc(O)cc2)CC1)Nc1cc([N+](=O)[O-])ccc1Cl	Mcl1 Noxa PPI 99
CN(C)C=Nc1c(Br)cc(Br)c2nonc12	Mcl1 Noxa PPI 60 (no result: Biofilm kill mix)
COC(=O)N/N=C\c1cccc(OC(=O)c2cccs2)c1	none
COc1ccc2c(c1)c(=O)oc1cc(OCC(=O)N3CCc4ccccc4C3)ccc12	Mcl1-Bid inh 53, Mcl1 Noxa PPI 58 (no result: Biofilm kill mix)
Cc1[nH]c(=O)[nH]c(=O)c1/C=N/NC(=O)[C@H](C)N	none (no result: Arbovirus inh, Bim-Mcl-1)
OCC1CCCCN1C(=S)Nc1cccc(Cl)c1 (stereo not drawn)	none
Cc1cc(C)c2nc3sc(C(=O)N4CCOCC4)c(N)c3cc2c1	Mcl1 Noxa PPI 65 (no result: Arbovirus inh, Bim-Mcl-1)
Cc1[nH]c2ccccc2c1C(c1ccccn1)N1CCC(C(N)=O)CC1 (stereo not drawn)	Mcl1 Noxa PPI 57 (no result: Biofilm kill mix)
Cc1cc2nc(-c3ccc(SCC(=O)N4CCOCC4)nc3)[nH]c2cc1C	none (no result: Biofilm kill mix)
CCOc1ccc(-n2c(=S)sc3c(=O)[nH]c(SCC(=O)N4CCC(C)CC4)nc32)cc1	none (no result: Biofilm kill mix)
Cn1c(O)c(C2=c3ccccc3=NC2=O)sc1=Nc1ccc(Cl)cc1	none
O=C(/C=C/c1ccc(O)cc1)c1ccc(O)cc1O	none
O=C(CCN1CCN(CCO)CC1)Nc1ccc(OCc2ccccc2)cc1	Mcl1-Bid inh 55 (no result: Biofilm kill mix)
CN(/C=C/C(=C\C=[N+](C)c1ccccc1)OCCCS(=O)(=O)[O-])c1ccccc1	none
COCCN(CCOC)C(=O)COC(=O)c1cc([N+](=O)[O-])ccc1Cl	none (no result: Arbovirus inh, Bim-Mcl-1)
COC(=O)c1ccc(COC(=O)c2ccc(CS(=O)(=O)c3ccc(C)cc3)cc2)cc1	Mcl1-Bid inh 81 (no result: Biofilm kill mix)
O=C(CNC(=O)c1cccs1)NCC(=O)OCc1ccccc1Br	none
Cc1cc(NC(=O)CSc2nc3ccccc3c(=O)n2Cc2ccc(F)cc2)no1	Mcl1-Bid inh 57 (no result: Biofilm kill mix)
COCc1cc(C)nc(SCC[N+](C)(C)CC(=O)Nc2cccc(C(F)(F)F)c2)c1C#N	none
C=CCc1ccc(O)c(-c2ccc(O)c(CC=C)c2)c1	none
COC(=O)c1cnc(SCc2ccc([N+](=O)[O-])cc2)n1C	none (no result: Arbovirus inh, Bim-Mcl-1)
CC(C)=C(NC(=O)c1ccccc1)C(=O)Nc1ccc(C(=O)O)cc1	none (no result: Arbovirus inh, Bim-Mcl-1)
C#CCOCCOCCOCCNc1nc(N2CCOCC2)nc(N2CCN(C(=O)Cn3cc(CCCN=C(N)N)nn3)CC2)n1	none
COC(=O)N=Nc1c(O)[nH]c2ccc(Br)cc12	none (no result: Arbovirus inh, Bim-Mcl-1)
O=C1C=C(Nc2ccccc2)C(=O)c2ccccc21	Calpain2 inh 57.2
Cc1cccc(NC(=O)C2C(C(=O)O)C3C=CC2C32CC2)c1C (stereo not drawn)	Mcl1-Bid inh 97 (no result: Biofilm kill mix)
COC(=O)c1ccc(Oc2coc3cc(OCc4ccc([N+](=O)[O-])cc4)ccc3c2=O)cc1	Mcl1-Bid inh 94, Mcl1 Noxa PPI 55
O=C1/C(=C/c2ccc(O)cc2)CCc2ccc([N+](=O)[O-])cc21	none
COc1ccc(N2CCC(CNC(=O)Nc3cccc(OC)c3)C2)cc1 (stereo not drawn)	Mcl1 Noxa PPI 89 (no result: Biofilm kill mix)
O=[N+]([O-])c1ccc(O)c(/C=N/Nc2nn[nH]n2)c1	none
COc1ccccc1N1C(=O)C2ON(c3ccccc3)C(c3ccc(N(C)C)cc3)C2C1=O (stereo not drawn)	Mcl1 Noxa PPI 78
COc1ccc2nc(C)cc(Sc3nc4ccccc4s3)c2c1	none (no result: Arbovirus inh, Bim-Mcl-1)
S=C(NCCc1ccccc1)Nc1c(Cl)cccc1Cl	none (no result: Arbovirus inh, Bim-Mcl-1)
CC(C)c1ccc(Nc2nnns2)cc1	none (no result: Arbovirus inh, Bim-Mcl-1)
O=C(O)c1cc(O)c2c(c1)C(=O)c1cccc(O)c1C2=O	Mcl1 Noxa PPI 61
CN(C)CCCN(C(=O)c1ccc(N2C(=O)CCC2=O)cc1)c1nc2c(F)cccc2s1	none
CCN1C(=O)c2cccc3c(S(=O)(=O)Nc4ccccc4OC)ccc1c23	Mcl1-Bid inh 75 (no result: Biofilm kill mix)
COC(=O)c1ccc2nc(NC(=O)C(C)(C)C)sc2c1	Calpain2 inh 91
CN1C(=S)SC2CS(=O)(=O)CC21 (stereo not drawn)	none (no result: Arbovirus inh, Bim-Mcl-1)
CC(C)c1cc(N=NC(N)=O)cc(C(C)C)c1O	none
COc1ccc(-c2nc(-c3cccc([N+](=O)[O-])c3O)cc(=O)o2)cc1OC	none
CCOC(=O)CSc1ccc(-c2nc3ccccc3[nH]2)cn1	Mcl1 Noxa PPI 51 (no result: Biofilm kill mix)
O=C(C1CCC(CNc2nc(=S)[nH]c3ccccc23)CC1)N1CCN(c2ccc(F)cc2)CC1 (stereo not drawn)	none
COc1ccc(NC(=O)CN2CCOCC2)cc1	Mcl1-Bid inh 71 (no result: Biofilm kill mix)
COc1ccc(N=C(N)SCc2ccccn2)cc1	Mcl1-Bid inh 67.4
CN(c1nc2nonc2nc1NC1CC1)C1CCOC1 (stereo not drawn)	none
O=C1CSC(=Nc2ccccc2)N1	none (no result: Biofilm kill mix)
CN(C)c1ccc(/C=N/n2c(-c3cccnc3)n[nH]c2=S)cc1	Mcl1 Noxa PPI 55.5
Cc1cccc(/C(N)=N/OC(=O)COc2ccc(Cl)cc2)c1	Arbovirus inh 36
COc1cccc(C2C3=C(N=c4s/c(=C\c5ccc(O)cc5)c(=O)n42)c2ccccc2CC3)c1OC (stereo not drawn)	none
Cc1ccc(NC(=O)CN2C(=O)N/C(=C/c3ccc(C)o3)C2=O)cc1	none (no result: Biofilm kill mix)
COc1cc(/C=C(/NC(C)=O)C(=O)O)cc(Cl)c1OCc1ccc(Br)cc1	Mcl1 Noxa PPI 102 (no result: Arbovirus inh, Bim-Mcl-1)
CC(C)Cn1c(-c2ccc(Br)cc2)c[nH]c1=S	Calpain2 inh 75.5
C#CCOCCOCCOCCNc1nc(N2CCN(C(=O)[C@H]([C@@H](C)CC)n3cc(CCCN=C(N)N)nn3)CC2)nc(N2CCN(C(=O)[C@H](C)n3cc(CCCN=C(N)N)nn3)CC2)n1	none
C=CCn1c(O)c(C2=c3ccccc3=NC2=O)s/c1=N/c1nccs1	Mcl1-Bid inh 56 (no result: Biofilm kill mix)
Cc1cccnc1Nc1nc(-c2ccc(O)c(O)c2)cs1	Mcl1 Noxa PPI 69 (no result: Biofilm kill mix)
N=C(N)n1c(N)nc2ccccc2c1=O	none (no result: Arbovirus inh, Bim-Mcl-1)
O=C1CS/C(=N\C(=O)N2c3ccccc3Sc3ccccc32)N1	Mcl1 Noxa PPI 69 (no result: Biofilm kill mix)
CCC1=NNc2cccc3c(OC)ccc1c23	Mcl1 Noxa PPI 78.1 (no result: Biofilm kill mix)
Cn1c(N)c(C(=O)COC(=O)C2CCCCC2)c(=O)n(C)c1=O	Calpain2 inh 89 (no result: Biofilm kill mix)
Cn1c(N)c(C(=O)CSc2nc3ccccc3c(=O)n2Cc2ccccc2)c(=O)n(C)c1=O	Mcl1-Bid inh 52 (no result: Arbovirus inh, Bim-Mcl-1)
